Assay: Toxicity liver stage against HepG2, at 10uM
Assay type: cell-based
Set-up: test concentration 10 uM, cell line HepG2-A16-CD81EGFP
Conditions: human, HepG2-A16-CD81EGFP cells; read-out: INHIBITION
Outline: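 Uninfected HepG2-A16-CD81EGFP cells, 3 × 10^3 per well, 1536-well, plated on prespotted compound at 10 μM final, parasite-free screening media added to match infected plates; puromycin 10 μM positive, DMSO 0.5% negative; run in parallel with 48 h PbLuc assay at 37 °C, 5% CO2; viability by CellTiter-Glo luminescence, normalized to controls.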

Compound | cytotoxicity at 10 µM [%]
O=C(C1CCOCC1)N1C[C@@H](F)[C@@H](OCc2nc3cc(F)ccc3[nH]2)C1 | -9.9
O=C(NC[C@H]1OC[C@@H](NCc2ccccn2)[C@@H]1O)c1ccc(F)cc1 | -2.65
CO[C@@H]1CN(C)S(=O)(=O)[C@@]12CCN(Cc1ccccc1)C2 | 3.02
COCCOC(=O)N1CCN2C[C@@H](CO)[C@H](c3ccccc3)[C@H]2C1 | 3.44
COC(=O)N1CCN2C[C@H](CO)[C@@H](c3ccccc3)[C@H]2C1 | 6.12
COC(=O)CCC(=O)N(Cc1ccc2cc[nH]c2c1)C1CC1 | -3.4
Cc1nn(C2CCS(=O)(=O)C2)c(C)c1CC(=O)NCc1ccccc1Cl (stereo not given) | -0.178
O=C(NCC(Cc1cccc(F)c1)n1cccc1)C1CC1 (stereo not given) | 1.22
CSCC(C)(O)CNC(=O)Nc1cc(C)cc(C)c1 (stereo not given) | -3.24
CCOc1ccc(NC(=O)Nc2cnc(N3CCOCC3)nc2)cc1 | -11.4
O=C1COc2ccc(Cl)cc2CN1CC1CC1 | -9.2
CCN1CC2(CCCCN2C(=O)c2ccsc2)CC1=O (stereo not given) | 5.97
c1ccc(COC[C@@]23CCC[C@@H]2CN(Cc2ccccn2)C3)nc1 | 1.39
CCNC(=O)c1cc(OC)c2cc(F)cc(C)c2n1 | -3.42
O=S(=O)(C1CC1)N1CCC2(COCc3cnc(N4CCOCC4)nc32)C1 (stereo not given) | -5.44
Cc1nn(CCC(=O)NC2CCS(=O)(=O)C2)c(C)c1Br (stereo not given) | 0.549
O=C(NCCCN1CCOCC1)c1ccn(COc2ccccc2)n1 | 5.5
O=C(NCCN1CCOCC1)c1ccn(COc2ccc(F)cc2)n1 | 6.17
CCOc1ccc(N2CCCN=C2NC(=O)c2ccc(OC)cc2)cc1 | 6.03
CCn1cc(CNc2ccc(F)c(F)c2)cn1 | -0.0638
CCS(=O)(=O)N1CCCC(n2nnn(-c3ccccc3)c2=O)C1 (stereo not given) | 2.65
CS(=O)(=O)c1cncnc1C1CCCN(C(=O)Nc2ccccc2F)C1 (stereo not given) | -0.675

Compound | cytotoxicity at 10 µM [%]
Cc1nonc1CN(C)Cc1cnn(-c2ccc(Cl)cc2)c1 | -16.3
Cc1cccc(CC2CCCN(C(=O)Cc3csc(C)n3)C2)n1 (stereo not given) | -26.5
Cc1cc(C)nc(C2CCN(C(=O)c3cnco3)C2)n1 (stereo not given) | -4.22
CCc1cc(C(F)(F)F)c2c(C3CCCN(C(=O)COC)C3)noc2n1 (stereo not given) | -17.6
Cc1noc(CCNC(=O)c2ccc(Br)c(S(=O)(=O)N(C)C)c2)n1 | 6.45
COc1cccc(F)c1C(C)NC(=O)NCc1cnc(C)s1 (stereo not given) | -4.94
Cc1noc(C(C)C)c1C(=O)NCC1CCN(c2ccccc2)C1 (stereo not given) | -11.8
CCC(O)(CNCc1ccncc1)c1ccc(Br)cc1 (stereo not given) | -8.64
c1cc(CNCc2cccc3c2OCCO3)cc(Cn2cncn2)c1 | -1.54
CN(CC(=O)NCC1CCCCC1)S(=O)(=O)c1cccnc1 | 3.82
CC(C)(C)C(=O)NCCCc1nc2ccccc2[nH]1 | 5.68
CCOCCC(=O)NC(Cc1ccc(C)cc1)c1ccccn1 (stereo not given) | -1.55
CCc1nc(CCNc2ncccc2C#N)sc1C | 15.4
CC(CNC(=O)c1cccc(C#N)c1)N1CCc2ccccc21 (stereo not given) | -16.3
Cc1cc(C)c(CNC(=O)N2CCC(N3CCNC3=O)CC2)c(C)c1 | -2.22
CCC(C)(CC(=O)OC)NC(=O)c1cccc(F)c1F (stereo not given) | -4.13
CC(C)NC(=O)c1cccc(NC(=O)CCCc2nc(C(C)C)no2)c1 | 5.51
COc1cc(NC(=O)N(C)Cc2ccc(Br)o2)ncn1 | -4.12
CC(C)n1c(C2CCCN(CC(N)=O)C2)nc2ccccc21 (stereo not given) | -7.68
CC(CO)NC(=O)Nc1ccc(COC2CCCC2)cc1 (stereo not given) | -7.41
CC1CCN(CCNC(=O)C2CCN(C(=O)C3CC3)CC2)CC1 | 6.86
CN(C)C(=O)Cn1cc(C(=O)NCCc2cccc(Cl)c2Cl)nn1 | -1.42

Compound | cytotoxicity at 10 µM [%]
CCc1nnc2n1CCN(C(=O)c1ccc3c(c1)nnn3C)C2 | -4.68
CCOc1ccccc1NC(=O)N(CCO)Cc1ccsc1 | 0.633
Cc1noc(Cl)c1CC(=O)N1CCCC1Cn1cccn1 (stereo not given) | -9.76
N#Cc1cccc(NC(=O)N2CCCC(N3CCCC3=O)C2)c1 (stereo not given) | 7.92
CC(C)NC(=O)NCCCOC1CCOCC1 | -17
CC(=O)N(c1ccc(F)cc1)c1nc(CN2CCCC2C(C)C)cs1 (stereo not given) | -12.2
O=C1CCCN1c1cccc(CNCc2nc(-c3ccco3)no2)c1 | 0.379
CN(CCS(=O)(=O)c1cc(Cl)ccc1Cl)CC(=O)Nc1ccc(F)cc1 | 8.9
CC(CC1CC1)NCCCN1CCCN(C)CC1 (stereo not given) | 31.7
Cc1noc(CCCC(=O)Nc2ncccc2Br)n1 | -15.7
CC(=O)c1cccc(OCCCC(=O)N(C)CCc2ccncc2)c1 | -11.7
Cc1nc(C)n(CC2CCCCN2CCS(C)(=O)=O)n1 (stereo not given) | -10.9
NS(=O)(=O)CCNC(=O)C1(c2ccc(Br)cc2)CC1 | -4.69
O=C(C1CCOC1)N1C[C@@H]2CCN(C(=O)c3cscn3)[C@@H]2C1 (stereo not given in full) | -2.85
Cc1nc(CN2C[C@@H]3CN(C(=O)CC(F)(F)F)C[C@@H]3C2=O)cs1 | -73.5
CN(Cc1ccc(-n2ccnc2)cc1)Cc1ncc[nH]1 | 3.69
CCn1ccnc1CN1CCCn2nc(CNC(=O)C3CCC3)cc2C1 | -7.79
CO[C@H]1COC[C@@H]1NC(=O)C1(Oc2ccc(Cl)cc2)CCNCC1 | -1.91
CC(C)Cc1noc(CN(C)c2cc(N(C)C)ncn2)n1 | -0.75
CC(C)N1CCCC2(CCN(c3nccc(C(F)(F)F)n3)C2)C1=O (stereo not given) | 11.4
Cc1ccc(C(=O)N2CCC3(CCC(=O)N(CC(C)O)C3)CC2)c(O)c1 (stereo not given) | 11
CCn1nc(C)c(CCNC(=O)C2CCCN(C(N)=O)C2)c1C (stereo not given) | -11.2

Compound | cytotoxicity at 10 µM [%]
CCC(CO)N(Cc1ccc(F)cc1)Cc1c(C)nn(C)c1Cl (stereo not given) | 8.64
CC(NC1CCCC1)c1ccccc1-n1cccn1 (stereo not given) | 7.5
CCOc1ccccc1OCCN(C)Cc1ncnn1CC | 10.2
COc1cccc(N2CCN(C(=O)C(OC)c3ccccc3)CC2=O)c1 (stereo not given) | -0.693
CC(C)Cc1cc(C(=O)NCC(O)CN2CCCCCC2)on1 (stereo not given) | -1.53
Cc1nc(C)c(C)c(NCCSCc2[nH]cnc2C)n1 | 2.3
CN1CCN(C[C@@H]2CN(C(=O)NCC3CCCCC3)C[C@@H]2CO)CC1 | -9.18
CCCSCC(=O)N1C[C@@H](NC(C)=O)[C@H](c2ccc(OC)cc2)C1 | 7.41
CC(C)N(Cc1nccn1C)C(=O)c1cnc(O)cn1 | -1.82
Cc1ccc(OC2(C(=O)NC(C)Cc3ccsc3)CCNCC2)cc1 (stereo not given) | -15.4
Cc1cc(C)c2nc(CN3CCC(CN)C3)cc(O)c2c1 (stereo not given) | -14.8
Cc1ccc(C(=O)O)cc1-c1cccc(C(C)N(C)C)c1 (stereo not given) | -3.17
CCC(=O)N1CCCC1c1nccnc1Nc1nc(C)cc(C)n1 (stereo not given) | 3.99
O=C(Cc1c(F)cccc1Cl)N1CCC(Nc2cccnn2)CC1 | -4.92
CN(C)c1cc(C(=O)N2CCCCC2CNS(C)(=O)=O)ccn1 (stereo not given) | -16
Cc1nc(C)n(CC2CCCN(CCC(=O)NC3CCCC3)C2)n1 (stereo not given) | -6.73
O=C(CN(Cc1ccco1)C1CC1)N1CCCCCC1 | -3.26
COc1cc2ccccc2cc1C(=O)N1CCCC(c2nncn2C)C1 (stereo not given) | -6.9
Cn1cnnc1C1CCCN(C(=O)c2cc3ccccc3[nH]2)C1 (stereo not given) | -7.88
CCc1ccc(S(=O)(=O)Nc2c(C)cccc2C(=O)O)s1 | -15.9
Cn1ccc(CN2CCCC2c2ccc3c(c2)OCCCO3)cc1=O (stereo not given) | -4.2
Cc1csc(N2CCCN(C(=O)C3(C#N)CCCCC3)CC2)n1 | -2.45

Compound | cytotoxicity at 10 µM [%]
CCc1nc(C2CCCN2C(=O)c2ccc3c(c2)nc(C)n3C)no1 (stereo not given) | 3.54
COc1ccc(CN2CCCC2Cn2nc(C)nc2C)cc1F (stereo not given) | 2.89
CC(CNCc1ccc2c(c1)n(C)c(=O)n2C)Oc1ccccn1 (stereo not given) | 6.27
COCCN1CCn2c(CN(C)C(C)C)cnc2C1 | -2.92
CCN1CCn2c(C)cnc2C12CCN(C(=O)c1cscn1)CC2 | 6.59
COCCN1C[C@@H](C)[C@@]2(COCCN(C(=O)c3ccncc3)C2)C1 | 5.71
CO[C@@H]1CC[C@H]2[C@H]1OCCN2Cc1ccc(F)c(F)c1 | 4.33
c1cncc(CO[C@H]2CC[C@H]3[C@@H]2OCCN3C2CCOCC2)c1 | -14.4
O=C1CCCN1Cc1nnc2n1CCN(Cc1ccco1)CC2 | 3.39
O=C(NCc1ccccn1)[C@@H]1COC[C@H]2CN(c3ncccn3)C[C@H]21 | 7.31
CN1CCN([C@@H]2CCN(C3CCOCC3)[C@H]2Cc2cnn(C)c2)CC1 | 5.07
COc1ccc(CN2CCC3(CC2)CCN(CC(=O)N(C)C)C3=O)cc1 | -0.449
COc1cccc(-c2c[nH]c(C3CCCN3)n2)c1 (stereo not given) | -4.91
CN1CCN(Cc2cccnc2)C2(CCN(c3ncc(F)cn3)C2)C1=O (stereo not given) | -6.49
COC[C@H]1CCC[C@]12CN(CCc1ccccc1)CCO2 | 4.34
Cc1cccc(CN2C[C@@H]3OCCN(S(=O)(=O)N(C)C)[C@@H]3C2)c1 | -12.4
CCOCC1CN(c2ccncn2)Cc2cnn(CC3CC3)c21 (stereo not given) | 6.38
CC(=O)N1C[C@@H]2CN(Cc3cccnc3)CCO[C@@H]2C1 | -0.271
Cc1ccc(N2CCCC3(COCCN(c4nccs4)C3)C2)nn1 (stereo not given) | -1.05
O=C1NC2(CCN(C(=O)c3ccccc3)CC2)CC1c1cccnc1 (stereo not given) | -10.9
CS(=O)(=O)N1C[C@H]2CC[C@@H](C1)N(C(=O)Cn1ccc3ccccc31)C2 | -1.38
COCC(=O)NCC1CCC(c2nnc(-c3cccnc3)o2)CC1 (stereo not given) | -2.74

From ChEMBL document CHEMBL4513216, “Probing the Open Global Health Chemical Diversity Library for Multistage-Active Starting Points for Next-Generation Antimalarials” (ACS Infect Dis, 2020)
